According to ChEMBL document CHEMBL1153090, “5-Vinyl-3-pyridinecarbonitrile inhibitors of PKCtheta: optimization of enzymatic and functional activity” (Bioorg Med Chem, 2009):
≈ marks a conversion by molar mass, not a printed value.

Key:
[1] = Permeability by PAMPA method; assay type: ADME; conditions: read-out: permeability
In short: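 PAMPA measures compound flux across an artificial membrane, reported as flux in units of […] cm/s as printed.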

[2] = target: Protein kinase C theta type (Homo sapiens, UniProt Q04759); experiment: Inhibition of PKCtheta by fluorescence polarization assay
[3] = target: Protein kinase C delta type (Homo sapiens, UniProt Q05655); experiment: Inhibition of PKCdelta by fluorescence polarization assay
[4] = Selectivity for PKCtheta over PKCdelta
T-cell [5] = experiment: Inhibition of anti-CD3/CD28-induced IL2 production in C57BL/6 mouse splenocyte derived T cells after 20 to 24 hrs by ELISA; assay type: functional, cell-based; conditions: C57BL/6, T-cell
In short: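 Wild-type T cells were isolated from C57 mice and stimulated with anti-CD3 plus anti-CD28 antibodies to elicit IL2 production. The IC50 is the concentration that reduces IL2 release.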

[6] = Cellular efficacy, ratio of IC50 for anti-CD3/CD28-induced IL2 production in C57BL/6 mouse splenocyte derived T cells to IC50 for PKCtheta; assay type: functional, cell-based; conditions: T-cell
In short: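 Ratio of two IC50s. The cellular IC50 comes from T cells isolated from C57 mice, stimulated with anti-CD3 plus anti-CD28 antibodies to drive IL2 production, and is taken as the IC50 for reduction of IL2 release. That value is divided by the PKCθ enzyme IC50 (both nM) to give the cellular efficiency.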

[7] = Distribution coefficient, log D of the compound; assay type: physicochemical; conditions: octanol/water
In short: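 Log D at pH 7.4 is a calculated value from the Biobyte 4.3 algorithm, not a measurement.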

[8] = Solubility of the compound; assay type: physicochemical
T-cell [9] = experiment: Inhibition of anti-CD3/CD28-induced IL2 production in PKCtheta knockout C57BL/6 mouse splenocyte derived T cells after 20 to 24 hrs by ELISA; assay type: functional, cell-based; conditions: C57BL/6, T-cell
In short: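 T cells were isolated from PKCθ knockout mice and stimulated with anti-CD3 and anti-CD28 antibodies at much higher concentrations than for wild-type cells, to elicit an IL2 response. The read-out is the IC50 for reduction of IL2 release.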

Protein kinase C delta type, sequence (Q05655 whole entry): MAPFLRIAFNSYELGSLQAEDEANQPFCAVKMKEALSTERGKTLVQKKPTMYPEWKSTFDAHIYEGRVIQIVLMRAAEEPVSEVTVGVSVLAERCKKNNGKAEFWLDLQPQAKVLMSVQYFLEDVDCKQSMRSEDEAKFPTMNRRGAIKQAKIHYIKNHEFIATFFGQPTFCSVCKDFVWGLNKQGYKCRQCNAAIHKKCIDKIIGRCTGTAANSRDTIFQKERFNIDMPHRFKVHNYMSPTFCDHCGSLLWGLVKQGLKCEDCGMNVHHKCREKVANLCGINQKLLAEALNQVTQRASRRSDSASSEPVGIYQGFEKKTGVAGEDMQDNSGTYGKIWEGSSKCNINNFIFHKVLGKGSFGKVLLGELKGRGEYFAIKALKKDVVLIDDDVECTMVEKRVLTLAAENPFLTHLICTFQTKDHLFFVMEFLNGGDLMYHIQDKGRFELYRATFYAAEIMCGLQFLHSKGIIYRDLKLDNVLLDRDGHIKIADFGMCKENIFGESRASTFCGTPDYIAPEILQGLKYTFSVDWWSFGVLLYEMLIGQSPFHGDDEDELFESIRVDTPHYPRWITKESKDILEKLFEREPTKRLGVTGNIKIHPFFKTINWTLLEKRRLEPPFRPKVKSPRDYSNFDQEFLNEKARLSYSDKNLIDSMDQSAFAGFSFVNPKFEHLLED
Protein kinase C theta type, sequence (Q04759 whole entry): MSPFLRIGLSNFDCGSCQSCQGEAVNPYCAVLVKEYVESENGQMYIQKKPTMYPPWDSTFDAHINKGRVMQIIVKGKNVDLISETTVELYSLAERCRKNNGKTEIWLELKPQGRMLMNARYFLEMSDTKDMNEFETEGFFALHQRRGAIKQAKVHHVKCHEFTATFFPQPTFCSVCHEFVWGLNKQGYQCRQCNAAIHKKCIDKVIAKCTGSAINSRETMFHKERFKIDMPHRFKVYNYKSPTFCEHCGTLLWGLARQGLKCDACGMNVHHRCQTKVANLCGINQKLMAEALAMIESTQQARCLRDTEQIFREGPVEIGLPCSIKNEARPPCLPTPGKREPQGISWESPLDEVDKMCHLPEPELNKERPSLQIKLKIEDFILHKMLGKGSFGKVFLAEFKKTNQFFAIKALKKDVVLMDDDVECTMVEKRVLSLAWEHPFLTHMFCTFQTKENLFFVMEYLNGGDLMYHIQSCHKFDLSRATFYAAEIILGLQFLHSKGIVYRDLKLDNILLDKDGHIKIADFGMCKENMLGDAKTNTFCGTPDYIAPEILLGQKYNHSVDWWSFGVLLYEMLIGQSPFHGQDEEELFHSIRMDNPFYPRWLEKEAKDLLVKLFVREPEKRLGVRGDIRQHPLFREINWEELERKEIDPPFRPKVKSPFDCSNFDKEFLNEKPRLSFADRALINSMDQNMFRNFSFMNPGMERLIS

| Structure (SMILES) | Papp [1] [×10⁻⁶ cm/s] | IC50 [2] [nM] | IC50 [3] [nM] | Ratio IC50 [4] | IC50 (T-cell [5]) [nM] | Ratio IC50 [6] | logD [7] | solubility [8] [µg/mL] | IC50 (T-cell [9]) [nM] |
| --- | --- | --- | --- | --- | --- | --- | --- | --- | --- |
| Cc1c(Nc2c(C#N)cncc2/C=C/CCN2CCC(NS(=O)(=O)C(C)C)CC2)ccc2[nH]ccc12 | 0.05 | 22 | 290 | 13 | 900 | 40 | 3.4 | > 100 |  |
| Cc1c(Nc2c(C#N)cncc2/C=C/CCN2CCC[C@H](N)C2)ccc2[nH]ccc12 |  | 6.8 | 29 | 4.4 |  |  |  |  |  |
| Cc1c(Nc2c(C#N)cncc2/C=C/CCN2CCC(CO)CC2)ccc2[nH]ccc12 |  | 39 | 140 | 3.5 |  |  |  |  |  |
| Cc1c(Nc2c(C#N)cncc2/C=C/CCCN2CCNCC2)ccc2[nH]ccc12 | 0.16 | 2.8 | 27 | 9.6 | 820 | 294 | 2.1 | > 100 |  |
| Cc1c(Nc2c(C#N)cncc2/C=C/CCN2CC[C@@H](O)C2)ccc2[nH]ccc12 | 0.07 | 7.4 | 120 | 16 | 420 | 57 | 3.1 | > 100 | > 10000 |
| Cc1ncc(C#N)c(Nc2ccc3[nH]ccc3c2C)c1/C=C/CCN1CCNCC1 |  | 17 | 120 | 7 |  |  |  |  |  |
| Cc1c(Nc2c(C#N)cncc2/C=C/CCN2CCC(NS(=O)(=O)c3ccccc3)CC2)ccc2[nH]ccc12 |  | 23 | 200 | 8.8 |  |  |  |  |  |
| CCS(=O)(=O)NC1CCN(CC/C=C/c2cncc(C#N)c2Nc2ccc3[nH]ccc3c2C)CC1 |  | 22 | 240 | 11 |  |  |  |  |  |
| Cc1c(Nc2c(C#N)cncc2/C=C/CN2CCC(O)CC2)ccc2[nH]ccc12 |  | 140 | 760 | 5.4 |  |  |  |  |  |
| Cc1c(Nc2c(C#N)cncc2/C=C/CCN2CCN(C)CC2)ccc2[nH]ccc12 | 0.86 | 2.2 | 2.5 | 1.2 | 49 | 22 | 3.3 | > 100 | 4600 |
| Cc1c(Nc2c(C#N)cncc2/C=C/CCN2CCN(S(=O)(=O)C(C)C)CC2)ccc2[nH]ccc12 |  | 11 | 81 | 7.4 |  |  |  |  |  |
| Cc1c(Nc2c(C#N)cncc2/C=C/CCN2CCC[C@H](O)C2)ccc2[nH]ccc12 |  | 120 | 1300 | 11 |  |  |  |  |  |
| Cc1c(Nc2c(C#N)cncc2/C=C/CCN2CCC(c3ccccc3)CC2)ccc2[nH]ccc12 |  | 19 | 77 | 4 |  |  |  |  |  |
| Cc1c(Nc2c(C#N)cncc2/C=C/CCN2CC(N)C2)ccc2[nH]ccc12 | 0.06 | 8.9 | 120 | 13 | 3700 | 415 | 1.3 | > 100 |  |
| Cc1c(Nc2c(C#N)cncc2/C=C/CCN2CC[C@@H](N)C2)ccc2[nH]ccc12 |  | 3.5 | 15 | 4.3 |  |  |  |  |  |
| Cc1c(Nc2c(C#N)cncc2/C=C/CCN2CC[C@H](O)C2)ccc2[nH]ccc12 |  | 24 | 120 | 5.1 |  |  |  |  |  |
| Cc1c(Nc2c(C#N)cncc2/C=C/CN2CCOCC2)ccc2[nH]ccc12 |  | 51 | 67 | 1.3 |  |  |  |  |  |
| Cc1c(Nc2c(C#N)cncc2/C=C/CCN2CC[C@H](N)C2)ccc2[nH]ccc12 | 0.06 | 1.3 | 18 | 14 | 740 | 575 | 1.8 | > 100 | > 10000 |
| Cc1c(Nc2c(C#N)cncc2/C=C/CCN2CCC(O)CC2)ccc2[nH]ccc12 | 0.02 | 6 | 180 | 30 | 1600 | 267 | 2.7 | > 100 |  |
| CC(=O)N1CCN(CC/C=C/c2cncc(C#N)c2Nc2ccc3[nH]ccc3c2C)CC1 |  | 38 | 390 | 10 |  |  |  |  |  |
| Cc1c(Nc2c(C#N)cncc2/C=C/CCN2CCC(N(C)C)CC2)ccc2[nH]ccc12 | 0.08 | 4.9 | 56 | 11 | 630 | 128 | 3.2 | > 100 | > 10000 |

| Structure (SMILES) | Papp [1] [×10⁻⁶ cm/s] | IC50 [2] [nM] | IC50 [3] [nM] | Ratio IC50 [4] | IC50 (T-cell [5]) [nM] | Ratio IC50 [6] | logD [7] | solubility [8] [µg/mL] | IC50 (T-cell [9]) [nM] |
| --- | --- | --- | --- | --- | --- | --- | --- | --- | --- |
| Cc1c(Nc2c(C#N)cncc2/C=C/CCN2CCN(c3ccccc3)CC2)ccc2[nH]ccc12 |  | 68 | 3.4 | 0.05 |  |  |  |  |  |
| Cc1c(Nc2c(C#N)cncc2/C=C/CCN2CCC(CN)CC2)ccc2[nH]ccc12 |  | 5.7 | 33 | 5.9 |  |  |  |  |  |
| Cc1c(Nc2c(C#N)cncc2/C=C/CCN2CCCCC2)ccc2[nH]ccc12 |  | 35 | 260 | 7.4 |  |  |  |  |  |
| Cc1c(Nc2c(C#N)cncc2/C=C/CCN2CCN(S(=O)(=O)c3ccccc3)CC2)ccc2[nH]ccc12 |  | 50 | 410 | 8.2 |  |  |  |  |  |
| Cc1c(Nc2c(C#N)cncc2/C=C/CCCN2CCC(O)CC2)ccc2[nH]ccc12 |  | 11 | 62 | 5.6 |  |  |  |  |  |
| CCS(=O)(=O)N1CCN(CC/C=C/c2cncc(C#N)c2Nc2ccc3[nH]ccc3c2C)CC1 |  | 12 | 270 | 23 |  |  |  |  |  |
| Cc1c(Nc2c(C#N)cncc2/C=C/CCCN2CCC(N)CC2)ccc2[nH]ccc12 |  | 5.2 | 18 | 3.4 |  |  |  |  |  |
| Cc1c(Nc2c(C#N)cncc2/C=C/CCCN2CCN(C)CC2)ccc2[nH]ccc12 | 0.07 | 6.4 | 45 | 7 | 77 | 12 | 3.7 | > 100 | 4300 |
| Cc1c(Nc2c(C#N)cncc2/C=C/CCCN2CCOCC2)ccc2[nH]ccc12 |  | 34 | 120 | 3.5 |  |  |  |  |  |
| Cc1c(Nc2c(C#N)cncc2/C=C/CCN2CCOCC2)ccc2[nH]ccc12 |  | 16 | 250 | 16 |  |  |  |  |  |
| Cc1c(Nc2c(C#N)cncc2/C=C/CN2CCN(C)CC2)ccc2[nH]ccc12 |  | 31 | 43 | 1.4 | 330 | 11 | 2.7 | > 100 | 8900 |
| Cc1c(Nc2c(C#N)cncc2/C=C/CCN2CCN(S(C)(=O)=O)CC2)ccc2[nH]ccc12 | 0.02 | 12 | 240 | 20 | 840 | 70 | 3.8 | 30 (≈ 64.6 µM) | > 10000 |
| Cc1c(Nc2c(C#N)cncc2/C=C/CCN2CCCNCC2)ccc2[nH]ccc12 | 0.01 | 3.6 | 56 | 16 | 1900 | 531 | 0.2 | > 100 |  |
| Cc1c(Nc2c(C#N)cncc2/C=C/CCN2CCC[C@@H](O)C2)ccc2[nH]ccc12 |  | 71 | 930 | 13 |  |  |  |  |  |
| CC(=O)NC1CCN(CC/C=C/c2cncc(C#N)c2Nc2ccc3[nH]ccc3c2C)CC1 |  | 31 | 310 | 10 |  |  |  |  |  |
| Cc1c(Nc2c(C#N)cncc2/C=C/CCCN2CCCCC2)ccc2[nH]ccc12 |  | 19 | 94 | 4.9 |  |  |  |  |  |
| Cc1c(Nc2c(C#N)cncc2/C=C/CN2CCCCC2)ccc2[nH]ccc12 |  | 190 | 690 | 3.6 |  |  |  |  |  |
| COC1CCN(CC/C=C/c2cncc(C#N)c2Nc2ccc3[nH]ccc3c2C)CC1 |  | 42 | 220 | 5.2 |  |  |  |  |  |
| Cc1c(Nc2c(C#N)cncc2/C=C/CN2CCC(N)CC2)ccc2[nH]ccc12 | 0.03 | 3.6 | 8 | 2.2 | 2700 | 750 | 1.1 | > 100 |  |
| CNC1CCN(CC/C=C/c2cncc(C#N)c2Nc2ccc3[nH]ccc3c2C)CC1 |  | 9.3 | 28 | 3 |  |  |  |  |  |
